Bioassay records as filed in PubChem BioAssay.
This is a sample that favours compounds with a hit; in the whole collection about 5.5% have one here.
STAT3 blocker = STAT3 signaling inhibition. inhibition, % at 5.5 µM. 190,000 compounds, 0.89% hits. U3A cells, IL-6 STAT3-luciferase reporter, luminescence; host cell line lacks STAT1. AID 862;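 active = inhibition above the mean inhibition across all screened compounds plus 3 SD, cut at about 44% in these data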;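 note: 0% = DMSO only wells and 100% = 100 µM nifuroxazide control wells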
STAT3 act-1 = STAT3 signaling activation. U3A cells, IL-6 STAT3-luciferase reporter, luminescence; 100% = signal with IL-6 EC80 alone. activation (% of control), % at 5.6 µM. 190,000 compounds, 0.91% hits;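 active = activation above the screen-wide mean of compound activation plus 3 SD, cut at about 130% in these data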;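 note: 0% = background luminescence of wells with medium and substrate only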
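Assay system – human STAT1-deficient U3A cells with stable STAT3-luciferase reporter · Also added – IL-6 (33 ng/mL) · Schedule – compound 1 h, then IL-6 6 h at 37 °C · Technique – reporter luminescence signal · Evaluation – % activation versus median of IL-6-stimulated wells · Benchmarks – IL-6-only wells as 100% reference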
STAT1 act-1 = activators of IFN-gamma induced STAT1 signaling | NIH 3T3 STAT1-luciferase reporter, luminescence; 100% = IFN-gamma alone, no compound | activation (% of control), % at 5.5 µM | 200,000 compounds, 2.6% hits;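 active = activation above the screen-wide mean activation plus 3 SD, cut at about 130% in these data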;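 note: raw ratio to IFN-gamma control signal so 100% means no change and 0% no light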
STAT1 inh = STAT1 signaling inhibition | NIH 3T3 STAT1-luciferase reporter, IFN-gamma, luminescence | inhibition, % at 5.5 µM | 200,000 compounds, 0.35% hits | AID 920;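 active = inhibition above a set limit, the mean inhibition across all tested compounds plus 3 SD, cut at about 34% in these data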;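 note: 0% = IFN-gamma with DMSO and 100% = IFN-gamma with 300 µM nifuroxazide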
KCC2 mod = modulators of human KCC2 chloride dependent transport; B-score of Tl+ flux slope (higher = more flux/activation; lower = inhibition) at 10 µM; KCC2 cells, thallium flux FluoZin-2 fluorescence; 190,000 compounds, 2.2% hits; AID 1456;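 active = thallium flux slope and its plate-corrected score both differing from the plate sample mean at a set confidence after two filtering rounds, in either direction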;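 note: slope of fluorescence scaled to starting intensity during 10 to 20 s after thallium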
HSV replic up = HSV replication enhancement; HSV replication augmentation in cells, fold increase; 220,000 compounds, 0.005% hits; maximum fold increase; AID 1956; in the data active = maximum fold increase above about 1.5; tested in PC3 cells
STAT3 act-2 = STAT3 activation, confirmation assay. 1,200 compounds, 64% hits. U3A STAT3-luciferase reporter, IL-6 potentiation, luminescence; U3A cells lack STAT1; 100 means same as IL-6 alone. AID 1267. potentiation (% of control), % at 5.7 µM. shares compounds with STAT3 act-1;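 active = percent activation of the STAT3 luciferase reporter above a set limit taken from the earlier primary screen, cut at about 130% in these data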;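 note: 0% = background signal of medium plus substrate and 100% = median of IL-6 with DMSO wells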
NFkB act 2 = NF-kappaB activation in STAT3 activator counter-screen. shares compounds with STAT3 act-1. human cells, NF-kappaB reporter activation. 1,200 compounds, 11% hits. AID 1309. activation (% of control), % at 5.7 µM; in the data active = activation above about 120%;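 note: reporter induced by TNF-alpha stimulation; 100% = median of stimulated DMSO wells and 0% = no signal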
STAT1 act-2 = counter-screen for STAT3 activators: STAT1 activation. shares compounds with STAT3 act-1. NIH 3T3 STAT1-luciferase reporter, IFN-gamma, luminescence. activation (% of control), % at 5.7 µM. 1,200 compounds, 13% hits;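 active = activation above the solvent-only control well mean plus 3 SD, set per screening run, cut at about 120% in these data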;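 note: 100% = IFN-gamma with DMSO median signal so 100% means no change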
Starred values were filed as active, the others as inactive; i = inactive; u = inconclusive; x = no result shown.

SMILES | STAT3 blocker | STAT3 act-1 | STAT1 act-1 | STAT1 inh | KCC2 mod | HSV replic up | STAT3 act-2 | NFkB act 2 | STAT1 act-2
O=C(NCCCCNC(=O)c1ccc(Cl)s1)c1ccc(Cl)s1 | 5.8 | 96.9 | 103.8 | -1.9 | 0.198 | i | x | x | x
CCOC(=O)CSc1ncnc2c1cnn2-c1ccccc1 | -38.3 | 138.1* | 103.3 | -3.6 | x | i | 91.3 | 101.2 | 95.8
CCOC(=O)c1c2n(c3ccc(O)cc13)CCC2 | -71.8 | 163.5* | 102.1 | -2.3 | 1.17 | i | 82.3 | 103.7 | 101.9
CCn1c(CSc2ncccn2)nnc1SCC(=O)N1CCc2ccccc21 | -49.8 | 148.4* | 89.9 | 11.0 | -0.182 | x | 123.0 | 102.9 | 94.1
FC(F)(F)c1nnc2ccc(NCc3ccccc3)nn12 | 15.6 | 95.0 | 89.3 | 9.9 | -0.00477 | i | x | x | x
CC(=O)Nc1cccc2c1C(=O)N(c1ccc(C)cc1)C2=O | -67.3 | 160.1* | 108.1 | -5.3 | -0.262 | i | 162.7* | 114.2 | 121.4*
OC1(c2ccccc2)c2ccccc2-c2ncccc21 (stereo unspecified) | -40.9 | 137.4* | 103.4 | -4.0 | 0.0455 | i | 134.3* | 98.4 | 99.8
CSCC[C@H](NC(=O)OC(C)(C)C)c1nnc(SCc2cccc(F)c2)o1 | -42.5 | 141.9* | 105.4 | -5.8 | -0.134 | i | 100.2 | 111.5 | 109.4
O=C(N/N=C/c1ccc(-c2cccc(C(F)(F)F)c2)o1)c1ccccc1Br | 20.3 | 84.1 | 107.5 | -8.2 | x | i | x | x | x
O=C(N/N=C\c1cccs1)c1ccccc1-n1cccc1 | -44.2 | 137.8* | 96.7 | 2.0 | -0.698 | i | 148.1* | 104.6 | 96.2
CCOC(=O)c1[nH]c2ccccc2c1NC(=S)Nc1cccc(C)c1C | -74.2 | 163.7* | 87.0 | 14.4 | 0.0117 | x | 155.7* | 111.0 | 91.2
C=CCNc1sc(C(=O)c2ccccc2)c(N)c1-c1nc2ccccc2s1 | -52.6 | 142.6* | 97.2 | 3.1 | 0.749 | i | 124.1 | 110.4 | 104.5
COc1ccc2cc3c(N)nn(C(=O)Cc4ccc(Cl)cc4)c3nc2c1 | 15.9 | 93.8 | 98.4 | 1.8 | 0.94 | x | x | x | x
O=C(Cc1cnc2ncnn2c1)N1CCc2c([nH]c3ccccc23)C1c1ccccc1F (stereo unspecified) | -49.1 | 144.2* | 90.6 | 8.4 | 0.0204 | i | 140.2* | 104.0 | 102.0
Cc1ccc(S(=O)(=O)NN/C(=N/S(=O)(=O)c2ccccc2)c2ccccc2)cc1 | -1.0 | 102.0 | 112.6 | -16.5 | -0.225 | i | x | x | x
O=C1N(c2ccccc2)C[C@@H]2C[C@@H](c3cc4ccccc4o3)N3CCC[C@@]123 | -41.4 | 140.8* | 105.3 | -7.3 | -2.02 | i | 156.5* | 43.1 | 106.8
c1c2c(cc3sc(N4CCOCC4)nc13)OCO2 | 21.6 | 86.2 | 118.4 | -20.2 | -0.809 | i | x | x | x
COc1ccc(S(=O)(=O)N2Cc3ccccc3CC2C(=O)Nc2nccs2)cc1 (stereo unspecified) | -45.9 | 139.9* | 120.6 | -22.9 | x | i | 110.4 | 112.4 | 119.8
CCOC(=O)c1sc(NCc2ccco2)c(-c2nc3ccccc3s2)c1N | -64.8 | 157.9* | 102.7 | -1.5 | -0.236 | i | 135.7* | 100.8 | 103.6
Cc1c(Cl)cccc1NC(=S)NCc1cccn1C | -1.1 | 104.4 | 104.9 | -5.6 | -2.13 | i | x | x | x
Cc1ccc(C(=O)NC(=S)Nc2ccc(CN3CCCCC3)cc2)c(C)c1 | 8.3 | 99.5 | 104.0 | -5.7 | 1.84 | i | x | x | x
N=C1C(c2ccccc2)=C(O)CN1c1cccc(S(=O)(=O)NCc2ccco2)c1 | x | x | x | x | 0.0623 | i | x | x | x
CCCCNC(=O)CSc1nc2cc3c(cc2c(=O)n1CCC(=O)NCCc1ccc(OC)c(OC)c1)OCO3 | 3.5 | 98.3 | 96.3 | 3.0 | 0.34 | i | x | x | x
Cc1nonc1CC(=O)N1CCc2c([nH]c3ccccc23)C1c1ccccc1F (stereo unspecified) | -50.5 | 149.0* | 108.6 | -11.0 | -2.04 | i | 142.5* | 104.7 | 93.2
Cc1ccc(O)c(N=CC2=C(O)c3ccccc3C2=O)c1 | -49.0 | 149.0* | 122.4 | -24.6 | x | i | 137.5* | 128.2* | 105.0
SMILES | STAT3 blocker | STAT3 act-1 | STAT1 act-1 | STAT1 inh | KCC2 mod | HSV replic up | STAT3 act-2 | NFkB act 2 | STAT1 act-2
CCCCOc1ccc(NC(=S)Nc2cc(C)nc(SCCCC)n2)cc1 | 6.6 | 94.7 | 101.4 | -1.6 | 0.00973 | i | x | x | x
CCc1ccccc1NC(=S)N(CCCN1CCOCC1)Cc1cccs1 | 16.0 | 89.3 | 91.5 | 9.7 | 0.0395 | i | x | x | x
COC(=O)N1N=C(c2ccc(Br)cc2)CC1(O)C(F)(F)F (stereo unspecified) | 8.7 | 95.0 | 113.5 | -15.4 | 0.118 | i | x | x | x
Clc1ccc(OCc2cn3cccnc3n2)c2ncccc12 | -5.2 | 107.2 | 124.4 | -26.3 | x | i | x | x | x
O=C(Nc1nnc(-c2ccccc2Cl)o1)c1nc2ccccc2s1 | -59.6 | 159.1* | 111.1 | -12.2 | x | i | 139.6* | 97.9 | 101.0
O=C(COC(=O)CCOc1ccccc1)Nc1ncc(Cl)cc1Cl | 2.0 | 101.5 | 113.5 | -14.9 | -1.76 | i | x | x | x
C=CCOC(=O)Nc1c(C(=O)OC)[nH]c2ccccc12 | -45.3 | 147.7* | 86.1 | 15.2 | 0.00922 | i | 150.1* | 105.1 | 92.8
COc1cc([N+](=O)[O-])cc(/C=N/NC(=O)CC#N)c1O | 2.7 | 101.0 | 94.2 | 5.9 | -0.287 | i | x | x | x
C=CCn1c(=S)[nH]c2ccccc2c1=O | -0.1 | 102.3 | 94.2 | 6.3 | x | u | x | x | x
Clc1ccccc1-c1ccc(/C=N/Nc2nncc(-c3ccccc3)n2)o1 | -73.8 | 162.9* | 96.2 | 2.6 | 0.116 | i | 154.3* | 103.3 | 107.3
CCOC(=O)c1[nH]c2ccccc2c1NC(=O)CC(C)(C)C | -73.4 | 164.1* | 74.5 | 28.1 | x | i | 158.7* | 106.0 | 89.3
NC(=O)/C=C\C(=O)Nc1cccc(C(F)(F)F)c1 | -3.5 | 113.1 | 99.2 | 0.9 | x | i | x | x | x
COc1ccccc1-c1nnc(SCC(=O)N2CCOCC2)o1 | -59.9 | 151.4* | 123.8 | -26.2 | 1.09 | i | 159.2* | 105.8 | 106.2
COc1ccc2oc(=Nc3cccc(F)c3)c(C(N)=O)cc2c1 | 12.1 | 91.9 | 123.0 | -28.1 | -0.726 | i | x | x | x
Cc1ccc(NC(=O)c2cc(N3CCOCC3)nc3ccccc23)cc1 | -53.8 | 153.4* | 97.0 | 3.3 | -0.015 | i | 146.0* | 101.7 | 97.5
